How the values were obtained:
MCF7 = test: Cytotoxicity against human MCF7 cells assessed as growth inhibition after 120 hrs by MTT assay; assay type: functional; details: MCF7, 120 h
How it was run: (§1)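 Cells grown in phenol red-free high-glucose DMEM with 10% FBS, penicillin (62.6 µg/mL) and streptomycin (40 µg/mL) at 37 °C, 10% CO2, screened for Mycoplasma. Exponentially growing cells exposed to test agents for 120 h; viability read by MTT assay; GI50 derived.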

Steryl-sulfatase = target: T1, Steryl-sulfatase (Homo sapiens, UniProt P08842); test: Inhibition of human placenta steroid sulfatase using p-nitrophenyl sulfate as substrate after 15 mins
T1 sequence (P08842 whole entry): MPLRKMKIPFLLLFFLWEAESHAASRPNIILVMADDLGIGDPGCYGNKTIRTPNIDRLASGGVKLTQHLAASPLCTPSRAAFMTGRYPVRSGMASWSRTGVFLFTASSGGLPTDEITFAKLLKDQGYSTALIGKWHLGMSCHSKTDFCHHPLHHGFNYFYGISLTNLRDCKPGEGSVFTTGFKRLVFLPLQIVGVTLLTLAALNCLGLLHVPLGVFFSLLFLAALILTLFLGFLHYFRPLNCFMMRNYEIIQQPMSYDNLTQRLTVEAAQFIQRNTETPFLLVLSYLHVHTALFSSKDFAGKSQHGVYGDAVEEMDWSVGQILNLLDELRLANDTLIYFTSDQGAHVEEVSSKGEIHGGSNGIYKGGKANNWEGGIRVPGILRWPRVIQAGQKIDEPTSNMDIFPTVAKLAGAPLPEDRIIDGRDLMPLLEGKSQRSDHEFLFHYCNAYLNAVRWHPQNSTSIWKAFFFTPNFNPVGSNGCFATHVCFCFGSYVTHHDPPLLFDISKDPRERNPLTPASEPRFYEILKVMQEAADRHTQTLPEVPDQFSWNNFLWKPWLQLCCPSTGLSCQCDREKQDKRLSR
How it was run: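 STS extracted from human placenta, purified to homogeneity by multi-step chromatography; 5 U enzyme in 20 mM Tris–HCl pH 7.4 with 3 mM p-nitrophenyl sulfate and inhibitor 0.01–100 µM, 37 °C for 15 min. Stopped with 1 M NaOH; released p-nitrophenol read at 405 nm. Triplicate measurements; IC50 calculated.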

T47D = test: Cytotoxicity against human T47D cells assessed as growth inhibition after 120 hrs by MTT assay; assay type: functional; how it was run: as §1
MDA-MB-231 = test: Cytotoxicity against human MDA-MB-231 cells assessed as growth inhibition after 120 hrs by MTT assay; assay type: functional; details: MDA-MB-231, 120 h; how it was run: as §1
SK-BR-3 = test: Cytotoxicity against human SKBR3 cells assessed as growth inhibition after 120 hrs by MTT assay; assay type: functional; details: SK-BR-3, 120 h; how it was run: as §1

| SMILES | GI50 (MCF7) | IC50 (Steryl-sulfatase) | GI50 (T47D) | GI50 (MDA-MB-231) | GI50 (SK-BR-3) |
| --- | --- | --- | --- | --- | --- |
| NS(=O)(=O)Oc1ccc2ccc(=O)oc2c1 | > 100 µM | 1.38 µM | > 100 µM | > 100 µM | > 100 µM |
| NS(=O)(=O)Oc1ccc2cc(-c3ccc([N+](=O)[O-])cc3)c(=O)oc2c1 | – | 0.29 µM | – | – | – |
| NS(=O)(=O)Oc1ccc2cc(-c3ccc(NC(=O)Cc4ccc(F)c(F)c4)cc3)c(=O)oc2c1 | – | 0.36 µM | – | – | – |
| NS(=O)(=O)Oc1ccc2cc(-c3cc(F)c(F)c(F)c3)c(=O)oc2c1 | 32.6 µM | 0.29 µM | 30.7 µM | 56.3 µM | 61.3 µM |
| NS(=O)(=O)Oc1ccc2cc(-c3ccc(NC(=O)Cc4ccc(F)c(C(F)(F)F)c4)cc3)c(=O)oc2c1 | – | 0.38 µM | – | – | – |
| NS(=O)(=O)Oc1ccc2cc(-c3ccc(NC(=O)Cc4c(F)c(F)c(F)c(F)c4F)cc3)c(=O)oc2c1 | – | 0.34 µM | – | – | – |
| NS(=O)(=O)Oc1ccc2cc(-c3ccc(NC(=O)c4ccccc4)cc3)c(=O)oc2c1 | – | 0.49 µM | – | – | – |
| NS(=O)(=O)Oc1ccc2cc(-c3ccc(NC(=O)Cc4ccc(OC(F)(F)F)cc4)cc3)c(=O)oc2c1 | – | 0.44 µM | – | – | – |
| NS(=O)(=O)Oc1ccc2cc(-c3ccc(NC(=O)c4ccc(F)c(F)c4)cc3)c(=O)oc2c1 | > 100 µM | 0.18 µM | > 100 µM | > 100 µM | > 100 µM |
| NS(=O)(=O)Oc1ccc2cc(-c3ccc(F)c(F)c3)c(=O)oc2c1 | 30 µM | 0.28 µM | 43 µM | 61.5 µM | > 100 µM |
| NS(=O)(=O)Oc1ccc2cc(-c3ccc(NC(=O)Cc4ccccc4)cc3)c(=O)oc2c1 | – | 0.26 µM | – | – | – |
| NS(=O)(=O)Oc1ccc2cc(-c3ccc(NC(=O)c4ccc(F)cc4)cc3)c(=O)oc2c1 | > 100 µM | 0.21 µM | > 100 µM | > 100 µM | > 100 µM |
| NS(=O)(=O)Oc1ccc2cc(-c3ccc(NC(=O)Cc4cc(F)c(F)c(F)c4)cc3)c(=O)oc2c1 | 31.3 µM | 0.3 µM | 13.7 µM | 11.7 µM | 36.1 µM |
| NS(=O)(=O)Oc1ccc2cc(-c3ccc(NC(=O)c4c(F)c(F)c(F)c(F)c4F)cc3)c(=O)oc2c1 | – | 0.23 µM | – | – | – |
| CC/C(=C(\c1ccccc1)c1ccc(OCCN(C)C)cc1)c1ccccc1 [TAMOXIFEN] | 6.8 µM | – | 10.6 µM | 15.1 µM | 12.5 µM |
